This is a sample that favours compounds with a hit; in the whole collection about 4.9% have one here.
NF-kB expr up – raises NF-kB expression in human neuronal cells | fold change at 12.5 µM | hit rate 1.6% among 190,000 | NF-kB reporter expression; active compounds read high; in the data active = fold change above about 3.3
STAT1 activator – increases IFN-gamma driven STAT1 reporter signal | NIH 3T3 STAT1-luciferase reporter, luminescence; 100% = IFN-gamma alone, no compound | AID 932 | activation (% of control), % at 5.5 µM | hit rate 2.6% among 200,000;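 active = activation above the screen-wide mean activation plus 3 SD, cut at about 130% in these data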;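 note: raw ratio to IFN-gamma control signal so 100% means no change and 0% no light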
STAT1 blocker – reduces IFN-gamma driven STAT1 reporter signal; NIH 3T3 STAT1-luciferase reporter, luminescence; inhibition, % at 5.5 µM; hit rate 0.35% among 200,000; AID 920;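 active = inhibition above a set limit, the mean inhibition across all tested compounds plus 3 SD, cut at about 34% in these data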;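 note: 0% = IFN-gamma with DMSO and 100% = IFN-gamma with 300 µM nifuroxazide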
STAT3 act – STAT3 signaling activation. activation (% of control), % at 5.6 µM. U3A cells, IL-6 STAT3-luciferase reporter, luminescence; 100% = signal with IL-6 EC80 alone. AID 871. hit rate 0.91% among 190,000;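 active = activation above the screen-wide mean of compound activation plus 3 SD, cut at about 130% in these data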;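 note: 0% = background luminescence of wells with medium and substrate only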
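Material: STAT3-luciferase reporter U3A cells. Controls: IL-6-treated wells, 100% activation. Read-out: % activation versus median of IL-6-stimulated wells. Probe or stimulus: IL-6 stimulus at 33 ng/mL final. Timing: compound 1 h, then IL-6 6 h at 37 °C. Signal: reporter luminescence signal.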
APP 5'UTR act – APP 5'UTR luciferase reporter activation; SH-SY5Y APP 5'UTR luciferase reporter, luminescence; zero percent = DMSO vehicle wells; activation, % at 2 µM; hit rate 1% among 190,000; AID 1276;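 active = activation above a set limit, based on mean plus 3 SD of controls, cut at about 140% in these data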
STAT3 inh-1 – STAT3 signaling inhibition; U3A cells, IL-6 STAT3-luciferase reporter, luminescence; host cell line lacks STAT1; inhibition, % at 5.5 µM; hit rate 0.89% among 190,000; AID 862;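 active = inhibition above the mean inhibition across all screened compounds plus 3 SD, cut at about 44% in these data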;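 note: 0% = DMSO only wells and 100% = 100 µM nifuroxazide control wells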
STAT3 inh-2 – confirmation of STAT3 signaling inhibitors; shares compounds with STAT3 inh-1; U3A cells, IL-6 STAT3 luciferase reporter, luminescence; cell line lacks STAT1; inhibition, % at 5.7 µM; hit rate 45% among 1,200;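 active = inhibition above the hit cutoff computed for the primary STAT3 screen, cut at about 44% in these data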;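 note: 0% = IL-6 plus DMSO and 100% = IL-6 plus nifuroxazide control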
NFkB inh 2 – NF-kappaB inhibition in STAT3 inhibitor counter-screen. shares compounds with STAT3 inh-1. HEK293T NF-kB luciferase reporter, TNF-alpha induced. inhibition, % at 5.7 µM. hit rate 36% among 1,200. AID 1308;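 active = inhibition above the mean of solvent-only control wells plus 3 SD, cutoff set per campaign, cut at about 13% in these data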;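 note: 0% = TNF-alpha with DMSO and 100% = TNF-alpha with MG high control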
STAT1 inh 2 – STAT1 inhibition in STAT3 inhibitor counter-screen. hit rate 27% among 1,200. NIH 3T3 STAT1-luciferase reporter, IFN-gamma induced, luminescence. shares compounds with STAT3 inh-1. AID 1317. inhibition, % at 5.7 µM;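 active = inhibition above the mean plus 3 SD of solvent-only control wells, limit set per screening run, cut at about 16% in these data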;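 note: 0% = DMSO with IFN-gamma and 100% = nifuroxazide control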
* = called active by the depositor; / = no result shown.

SMILES | NF-kB expr up | STAT1 activator | STAT1 blocker | STAT3 act | APP 5'UTR act | STAT3 inh-1 | STAT3 inh-2 | NFkB inh 2 | STAT1 inh 2
O=C(CSc1nnc(-c2cccnc2)s1)Nc1ccnc2ccccc12 | 0.6 | 82.0 | 19.7 | 37.3 | 9.6 | 72.2* | 82.2* | 21.6* | 18.1*
CC(=O)c1cn(CC(=O)Nc2ccc(C)cc2C)c2ccccc12 | 1.02 | 73.4 | 25.7 | 50.6 | -13.5 | 62.2* | 61.1* | 12.2 | 21.7*
CC1CCC(C(C)C)C(OC(=O)Cn2c(-c3ccc(F)cc3)[n+](C)c3ccccc32)C1 (stereo not drawn) | 0.96 | 95.2 | 5.4 | 87.1 | 2.6 | 17.5 | / | / | /
Oc1ccccc1Nc1nc(NCC2CCCO2)c2ccccc2n1 (stereo not drawn) | 0.72 | 96.4 | 4.0 | 63.7 | -5.1 | 50.1* | 33.3 | -7.4 | 0.5
OCCn1c(-c2ccc(F)cc2)csc1=Nc1ccccc1 | 1.54 | 108.0 | -8.4 | 95.8 | 15.6 | 3.6 | / | / | /
NC(=O)c1ccccc1N/C=C/C(=O)c1ccc(Cl)cc1 | 6.94* | 91.4 | 9.4 | 49.9 | 148.1* | 59.7* | 27.3 | -2.5 | -83.9
Nc1ccc(-n2nncc2-c2ccc(Cl)cc2)cc1 | 1.51 | 102.6 | -2.8 | 98.7 | 5.2 | 7.3 | / | / | /
CCn1c(-c2ccc(N(C)C)cc2)nc2ccccc21 | 2.93 | 107.5 | -8.3 | 64.0 | 95.6 | 44.5* | 15.7 | -34.8 | -35.5
C/C(=N\NC(=O)c1ccccc1O)c1cccs1 | 3.59* | 114.1 | -14.3 | 50.8 | 107.3 | 60.7* | 29.5 | -1.7 | -8.1
FC(F)(F)c1cc(N2CCOCC2)nc(-c2ccccc2)n1 | 1.21 | 90.1 | 11.3 | 92.2 | 18.1 | 12.0 | / | / | /
O=C(CSCc1c(Cl)cccc1Cl)N1CCOCC1 | 1.04 | 103.2 | -4.4 | 101.3 | -1.2 | 9.9 | / | / | /
CC(=O)c1cccc(N=c2scc(-c3ccc(S(=O)(=O)N4CCOCC4)cc3)n2CCO)c1 | 1.07 | 78.8 | 24.2 | 37.7 | -17.1 | 75.2* | 77.5* | 26.9* | 25.3*
O=C(CCS(=O)(=O)c1ccccc1)NCCS(=O)(=O)c1ccccc1 | 1.11 | 99.4 | 1.2 | 103.0 | 0.3 | -1.2 | / | / | /
Cn1c(CN2CCCC2)nc2cc(NC(=O)COc3ccc([N+](=O)[O-])cc3)ccc21 | 0.91 | 95.4 | 5.1 | 104.8 | 3.0 | -1.6 | / | / | /
C[C@H]1O[C@@H](O[C@H]2[C@@H](O)C[C@H](O[C@H]3[C@@H](O)C[C@H](O[C@H]4CC[C@@]5(C)[C@H](CC[C@@H]6[C@@H]5C[C@@H](O)[C@]5(C)[C@@H](C7=CC(=O)OC7)CC[C@]65O)C4)O[C@@H]3C)O[C@@H]2C)C[C@H](O)[C@@H]1O | 0.75 | 126.0 | -28.6 | 25.2 | -94.2 | 86.9* | 82.0* | -6.9 | -16.4
Cc1ccc(CNC(=O)C2CN(S(C)(=O)=O)c3cc(Cl)ccc3O2)cc1 (stereo not drawn) | 1.16 | 95.2 | 5.4 | 94.2 | 19.2 | 15.3 | / | / | /
COc1ccc(N=CC2=C(O)c3ccccc3C2=O)cc1 | 1.38 | 95.9 | 14.9 | 23.2 | 137.3* | 92.2* | 11.8 | 24.6* | -132.6
O=C(Nc1ccc(F)cc1)C1C(c2ccccc2)C1(Cl)Cl (stereo not drawn) | 1.6 | 100.5 | -0.6 | 96.8 | 2.1 | 7.5 | / | / | /
C=CCOn1c(=O)c(-c2cc3ccccc3o2)[n+]([O-])c2ccccc21 | 1.54 | 116.9 | -18.5 | 118.8 | 33.0 | -17.3 | / | / | /
CCOC(=O)c1cnn(-c2nc3c(C)cccc3s2)c1C(F)(F)F | 1.14 | 102.2 | -2.4 | 102.3 | 7.6 | -2.4 | / | / | /
COc1ccc(C(=O)Nc2nnc(-c3ccco3)s2)cc1 | 4.82* | 82.5 | 35.2* | 31.2 | / | 82.3* | 54.7* | 19.4* | -36.5
CCOC(=O)c1sc2nc(N3CCOCC3)c3c(c2c1N)CC(C(C)C)OC3 (stereo not drawn) | 1.24 | 100.0 | -1.0 | 80.9 | -10.9 | 30.8 | / | / | /
CSc1nc(N(C)C)nc(N(C)C#N)n1 | 1.18 | 119.3 | -22.1 | 80.3 | -0.6 | 31.4 | / | / | /
CCOC(=O)N1CCN(C(=O)C2CCCN(Cc3nc(-c4ccc(Cl)cc4)oc3C)C2)CC1 (stereo not drawn) | 0.64 | 89.8 | 11.3 | 42.6 | -6.6 | 74.4* | 60.1* | 22.7* | -15.5
O=C(c1ccccc1)c1cnc(-c2ccc(Cl)cc2)s1 | 6.62* | 116.1 | -18.0 | 63.5 | 122.8 | 47.9* | 21.3 | -14.8 | -70.0
SMILES | NF-kB expr up | STAT1 activator | STAT1 blocker | STAT3 act | APP 5'UTR act | STAT3 inh-1 | STAT3 inh-2 | NFkB inh 2 | STAT1 inh 2
Cc1ccc(CN=C2Nc3ccccc3CS2)cc1 | 6.76* | 102.1 | -2.4 | 57.4 | 143.2* | 58.9* | -3.5 | -27.3 | -99.8
CC(=O)Nc1ccc(SCC(=O)N(C)C2CCS(=O)(=O)C2)cc1 (stereo not drawn) | 0.98 | 104.9 | -5.9 | 99.7 | -20.3 | 2.6 | / | / | /
CC(=O)N1C(=O)/C(=C2\SC(=S)N(NS(=O)(=O)c3ccc(C)cc3)C2=O)c2ccccc21 | 1.28 | 97.0 | 1.9 | 119.4 | -8.0 | -17.1 | / | / | /
O=C(Nc1nccs1)c1ccc(S(=O)(=O)NCC2CCCCC2)cc1 | 1.05 | 95.1 | 5.4 | 44.8 | -7.3 | 71.4* | 54.9* | 10.9 | 3.4
COc1ccc(CCNc2cc(N3CCN(C(=O)c4ccc(C)cc4)CC3)ccc2[N+](=O)[O-])cc1OC | 1.47 | 94.7 | 7.9 | 91.7 | 7.0 | 8.1 | / | / | /
COc1ccc(NC(=O)C2=Cc3ccccc3OC2)cc1 | 9.52* | 80.7 | 20.0 | 53.9 | 157.3* | 58.0* | 23.8 | -31.8 | -108.7
COc1cc(C2CC(=O)Nc3c2c(=O)nc2c(C)cccn32)cc(OC)c1OC (stereo not drawn) | 1.2 | 105.0 | -6.5 | 99.7 | 10.6 | 1.7 | / | / | /
C=CCn1c(=O)/c(=C/c2ccc(F)cc2)s/c1=C(\C#N)c1nnc2n1CCCCC2 | 0.93 | 103.3 | -3.6 | 96.0 | 5.8 | 14.3 | / | / | /
O=C(Nc1ccc(Br)cc1)c1ccc(CSC2=NCCS2)cc1 | 1.29 | 120.8 | -23.1 | 60.8 | 53.7 | 55.6* | 34.9 | -10.8 | -30.7
C/C(=N\NC(=S)Nc1cccc(C)c1)c1ccccc1 | 1.57 | 107.3 | -8.1 | 95.4 | 3.1 | 13.0 | / | / | /
O=C(N=Nc1c(O)[nH]c2ccccc12)c1ccc2c(c1)OCO2 | 2.3 | 69.1 | 32.9 | 51.5 | 105.8 | 62.0* | 25.4 | 10.1 | -15.3
O=C/C(=C\Nc1ccc(Br)cc1)c1nc2ccccc2o1 | 0.96 | 98.9 | -0.4 | 94.0 | 14.2 | 11.2 | / | / | /
O=C(Nc1nc(-c2ccc(Cl)s2)cs1)c1ccncc1 | 1.11 | 98.5 | 1.6 | 48.8 | -9.2 | 66.5* | 56.4* | 12.2 | 10.1
COc1ccc(Cc2nnc(-c3ccccc3)o2)cc1 | 1.49 | 121.1 | -24.0 | 101.7 | 14.5 | 9.9 | / | / | /
COc1ccc(CNC(=O)Cn2nnc(-c3ccc(NC(=O)C4CCCCC4)cc3)n2)cc1 | 1.39 | 99.9 | 0.1 | 104.4 | 44.1 | -1.9 | / | / | /
